Measurements from ChEMBL document CHEMBL1811768, “Synthesis of N-substituted 3,5-bis(arylidene)-4-piperidones with high antitumor and antioxidant activity” (J Med Chem, 2011).
Calls of active or inactive are those of the source. The calls are words filed in the database; no cut-off is given here.

Key:
[1] = Cytotoxicity against rat H9c2 cells assessed as cell viability at 10 uM after 24 hrs by MTT assay relative to control; format: cell-based; conditions: read-out: Activity
MCF7 [2] = assay: Cytotoxicity against human MCF7 cells assessed as cell viability at 10 uM after 24 hrs by MTT assay relative to control; format: functional; conditions: MCF7, 24 h, read-out: Activity
Procedure, shortened: (§1)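 MTT viability assay in human A2780 and MCF-7 cancer cells. Cells were exposed to compound at 10 μM for 24 h. Results are given as percent cell viability relative to the respective untreated control.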

A2780 [3] = assay: Cytotoxicity against human A2780 cells assessed as cell viability at 10 uM after 24 hrs by MTT assay relative to control; format: functional; conditions: A2780, 24 h, read-out: Activity; procedure, shortened: as §1
Liver = assay: Biodistribution in ip dosed rat liver after 3 hrs; format: ADME, organism-based; conditions: in vivo
PA-1 = assay: Cytotoxicity against human PA1 cells by MTT assay; format: functional, cell-based
MCF7 [4] = assay: Induction of apoptosis in human MCF7 cells assessed as cleavage of PARP by Western blot analysis; format: functional, cell-based
A2780 [5] = assay: Induction of Fas/CD95 expression in human A2780 cells; format: functional, cell-based
Blood = assay: Biodistribution in ip dosed rat blood after 3 hrs; format: ADME, organism-based; conditions: in vivo
Homo sapiens = species: Homo sapiens; assay: Cytotoxicity against human A2780DDP cells by MTT assay; format: functional, cell-based
[6] = target: Tyrosine-protein kinase JAK1 (Homo sapiens) (UniProt P23458); assay: Inhibition of JAK1 phosphorylation in human A2780 cells; format: cell-based
[7] = target: Signal transducer and activator of transcription 3 (Homo sapiens) (UniProt P40763); assay: Inhibition of STAT3 phosphorylation at Tyr705/Ser727 in human A2780 cells by Western blot analysis; format: cell-based
A2780 [8] = assay: Induction of cell cycle arrest at G2/M phase in human A2780 cells assessed as modulation of p21 expression; format: functional, cell-based
Rattus norvegicus = assay: Biodistribution in ip dosed rat stomach after 3 hrs; format: ADME, organism-based; conditions: in vivo
A2780 [9] = assay: Induction of cell cycle arrest at G2/M phase in human A2780 cells assessed as modulation of p53 expression; format: functional, cell-based
A2780 [10] = assay: Antitumor activity against human A2780 cells in xenograft model assessed as reduction of JAK phosphorylation level in tumor; format: functional, cell-based
MCF7 [11] = assay: Induction of apoptosis in human MCF7 cells assessed as caspase 3 activation by Western blot analysis; format: functional, cell-based
A2780 [12] = assay: Antitumor activity against human A2780 cells in xenograft model assessed as tumor growth inhibition; format: functional, cell-based
SK-OV-3 = assay: Cytotoxicity against human SKOV3 cells by MTT assay; format: functional, cell-based
[13] = Inhibition of JAK/STAT3 pathway in human A2780 cells assessed as reduction in survivin level; format: cell-based
[14] = Inhibition of JAK/STAT3 pathway in human A2780 cells assessed as reduction in VEGF level; format: cell-based
A2780 [15] = assay: Induction of cell cycle arrest at G2/M phase in human A2780 cells assessed as modulation of p27 expression; format: functional, cell-based
Kidney = assay: Biodistribution in ip dosed rat kidney after 3 hrs; format: ADME, organism-based; conditions: in vivo
A2780 [16] = assay: Induction of cell cycle arrest at G2/M phase in human A2780 cells assessed as modulation of CDK2 expression; format: functional, cell-based
OV4 = assay: Cytotoxicity against human OV4 cells by MTT assay; format: functional, cell-based
[17] = Inhibition of JAK/STAT3 pathway in human A2780 cells assessed as reduction in Bcl-2 level; format: cell-based
A2780 [18] = assay: Antitumor activity against human A2780 cells in xenograft model assessed as reduction of STAT3 phosphorylation at Tyr705/Ser727 level in tumor; format: functional, cell-based
A2780 [19] = assay: Induction of cell cycle arrest at G2/M phase in human A2780 cells assessed as modulation of cyclin expression; format: functional, cell-based
A2780 [20] = assay: Antitumor activity against human A2780 cells in xenograft model assessed as increase of PARP level in tumor; format: functional, cell-based
[21] = Inhibition of JAK/STAT3 pathway in human A2780 cells assessed as reduction in Bcl-xL level; format: cell-based
A2780 [22] = assay: Induction of apoptosis in human A2780 cells assessed as caspase 3 activation; format: functional, cell-based
A2780 [23] = assay: Induction of apoptosis in human A2780 cells assessed as caspase 3 activation by Western blot analysis; format: functional, cell-based
[24] = target: Signal transducer and activator of transcription 3 (Homo sapiens) (UniProt P40763); assay: Inhibition of STAT3 phosphorylation at Tyr705 in human A2780 cells; format: cell-based
OVCA3 = assay: Cytotoxicity against human OVCA3 cells by MTT assay; format: functional, cell-based
A2780 [25] = assay: Antitumor activity against human A2780 cells in xenograft model assessed as increase of caspase 3 level in tumor; format: functional, cell-based
A2780 [26] = assay: Induction of apoptosis in human A2780 cells assessed as cleavage of PARP by Western blot analysis; format: functional, cell-based
A2780 [27] = assay: Induction of apoptosis in human A2780 cells assessed as caspase 8 activation; format: functional, cell-based
[28] = target: Signal transducer and activator of transcription 3 (Homo sapiens) (UniProt P40763); assay: Inhibition of STAT3 phosphorylation at Tyr705/Ser727 in human MCF7 cells by Western blot analysis; format: cell-based

Signal transducer and activator of transcription 3 (Homo sapiens), sequence (P40763 whole entry): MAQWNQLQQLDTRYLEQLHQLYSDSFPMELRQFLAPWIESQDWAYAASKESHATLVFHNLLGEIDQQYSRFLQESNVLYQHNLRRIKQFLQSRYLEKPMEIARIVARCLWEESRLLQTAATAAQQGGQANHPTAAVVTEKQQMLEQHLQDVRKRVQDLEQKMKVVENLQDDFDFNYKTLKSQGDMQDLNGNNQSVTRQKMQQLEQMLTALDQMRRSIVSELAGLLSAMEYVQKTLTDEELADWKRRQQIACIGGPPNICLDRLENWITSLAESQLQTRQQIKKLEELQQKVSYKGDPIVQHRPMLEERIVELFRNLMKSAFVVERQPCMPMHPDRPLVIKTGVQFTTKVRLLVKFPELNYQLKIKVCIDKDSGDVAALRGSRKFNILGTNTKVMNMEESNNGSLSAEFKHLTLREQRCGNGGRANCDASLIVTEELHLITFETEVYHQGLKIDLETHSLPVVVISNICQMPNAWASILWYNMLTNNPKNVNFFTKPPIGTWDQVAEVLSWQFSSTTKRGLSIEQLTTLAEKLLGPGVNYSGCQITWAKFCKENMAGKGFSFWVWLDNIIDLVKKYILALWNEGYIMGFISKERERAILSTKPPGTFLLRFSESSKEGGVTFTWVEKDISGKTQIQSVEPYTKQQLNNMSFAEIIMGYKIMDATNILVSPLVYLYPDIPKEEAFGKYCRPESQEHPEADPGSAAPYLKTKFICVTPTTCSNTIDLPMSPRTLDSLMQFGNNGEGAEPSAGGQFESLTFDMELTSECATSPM
Tyrosine-protein kinase JAK1 (Homo sapiens), sequence (P23458 whole entry): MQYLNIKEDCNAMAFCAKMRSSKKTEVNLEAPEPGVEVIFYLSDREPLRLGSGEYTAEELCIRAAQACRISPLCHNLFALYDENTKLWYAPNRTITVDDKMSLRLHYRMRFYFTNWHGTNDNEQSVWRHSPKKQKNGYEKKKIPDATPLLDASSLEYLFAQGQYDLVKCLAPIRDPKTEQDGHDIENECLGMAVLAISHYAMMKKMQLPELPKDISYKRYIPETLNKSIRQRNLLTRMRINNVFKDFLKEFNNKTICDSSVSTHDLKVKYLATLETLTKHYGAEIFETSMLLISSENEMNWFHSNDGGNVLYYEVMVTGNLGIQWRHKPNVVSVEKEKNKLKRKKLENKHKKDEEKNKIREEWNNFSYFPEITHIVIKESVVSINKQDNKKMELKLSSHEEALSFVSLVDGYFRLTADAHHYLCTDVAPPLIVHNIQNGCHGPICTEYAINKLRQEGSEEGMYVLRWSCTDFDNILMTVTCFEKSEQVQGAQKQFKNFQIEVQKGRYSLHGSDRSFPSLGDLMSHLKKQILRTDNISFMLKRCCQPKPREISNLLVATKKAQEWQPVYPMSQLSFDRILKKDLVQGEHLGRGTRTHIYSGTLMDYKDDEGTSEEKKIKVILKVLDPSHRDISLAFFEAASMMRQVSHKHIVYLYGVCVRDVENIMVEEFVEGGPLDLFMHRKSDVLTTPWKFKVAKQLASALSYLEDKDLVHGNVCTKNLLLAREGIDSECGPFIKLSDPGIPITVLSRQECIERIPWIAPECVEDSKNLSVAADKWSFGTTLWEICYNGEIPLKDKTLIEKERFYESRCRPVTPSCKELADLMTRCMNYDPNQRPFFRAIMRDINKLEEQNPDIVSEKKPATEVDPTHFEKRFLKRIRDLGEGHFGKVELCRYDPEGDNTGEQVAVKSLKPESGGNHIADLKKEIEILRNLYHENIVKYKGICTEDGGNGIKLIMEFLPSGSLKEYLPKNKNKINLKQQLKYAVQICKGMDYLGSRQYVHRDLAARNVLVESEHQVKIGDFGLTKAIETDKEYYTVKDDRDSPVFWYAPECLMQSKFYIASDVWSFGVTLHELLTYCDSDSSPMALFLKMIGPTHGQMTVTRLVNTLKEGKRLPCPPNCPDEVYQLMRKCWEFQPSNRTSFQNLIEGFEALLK

`CC1(C)c2ccc(CN3C/C(=C\c4ccc(F)cc4)C(=O)/C(=C/c4ccc(F)cc4)C3)cc2C(C)(C)N1[O]` showed a viability at 24 h, 10 µM [1] of 26.4%, a viability at 10 µM (MCF7 [2]) of 46.2% and a viability at 10 µM (A2780 [3]) of 9.5%.
Compound `COc1ccc(/C=C2\CNC/C(=C\c3ccc(OC)c(OC)c3OC)C2=O)c(OC)c1OC` has a viability at 24 h, 10 µM [1] of 32.3%, a viability at 10 µM (MCF7 [2]) of 56.6% and a viability at 10 µM (A2780 [3]) of 11%.
`CC1(C)C=C(C(=O)N2C/C(=C\c3ccc(F)cc3)C(=O)/C(=C/c3ccc(F)cc3)C2)C(C)(C)N1[O]` gave a viability at 24 h, 10 µM [1] of 33.3%, a viability at 10 µM (MCF7 [2]) of 12.4% and a viability at 10 µM (A2780 [3]) of 4.54%.
With `CC1(C)C=C(CN2C/C(=C\c3ccc(F)cc3)C(=O)/C(=C/c3ccc(F)cc3)C2)C(C)(C)N1[O]` the Drug uptake (Liver) was “Active”, the Activity (PA-1) was “Active” and the Activity (MCF7 [4]) was “Active”. For the same compound, the Activity (A2780 [5]) was “Active”, the Drug uptake (Blood) was “Active” and the Activity (Homo sapiens) was “Active”. The inhibition [6] was “Active”, the inhibition [7] was “Active” and the Activity (A2780 [8]) was “Active”. For the same compound, the Drug uptake (Rattus norvegicus) was “Active”, the Activity (A2780 [9]) was “Active” and the Activity (A2780 [10]) was “Active”. For the same compound, the Activity (MCF7 [11]) was “Active”, the “growth inhibition (GI)” value (A2780 [12]) was “Dose-dependent effect” and the Activity (SK-OV-3) was “Active”. The viability at 24 h, 10 µM [1] was 88.5%, the viability at 10 µM (MCF7 [2]) was 16.6% and the inhibition [13] was “Active”. The inhibition [14] was “Active”, the Activity (A2780 [15]) was “Active” and the Drug uptake (Kidney) was “Active”. For the same compound, the Activity (A2780 [16]) was “Active”, the Activity (OV4) was “Active” and the inhibition [17] was “Active”. For the same compound, the Activity (A2780 [18]) was “Active”, the Activity (A2780 [19]) was “Active” and the Activity (A2780 [20]) was “Active”. The inhibition [21] was “Active”, the Activity (A2780 [22]) was “Active” and the Activity (A2780 [23]) was “Active”. For the same compound, the inhibition [24] was “Active”, the Activity (OVCA3) was “Active” and the Activity (A2780 [25]) was “Active”. The viability at 10 µM (A2780 [3]) was 20.5%, the Activity (A2780 [26]) was “Active” and the Activity (A2780 [27]) was “Active”. The inhibition [28] was “Active”.
For `CC1(C)c2cnc(CN3C/C(=C\c4ccc(F)cc4)C(=O)/C(=C/c4ccc(F)cc4)C3)cc2C(C)(C)N1[O]`, the viability at 24 h, 10 µM [1] was 46.6%, the viability at 10 µM (MCF7 [2]) was 42.7% and the viability at 10 µM (A2780 [3]) was 5.26%.
`COc1ccc(/C=C2\CN(CC3=CC(C)(C)N([O])C3(C)C)C/C(=C\c3ccc(OC)c(OC)c3OC)C2=O)c(OC)c1OC` showed a viability at 24 h, 10 µM [1] of 53.1%, a viability at 10 µM (MCF7 [2]) of 28% and a viability at 10 µM (A2780 [3]) of 26.1%.
Work on `CC1=C(CN2C/C(=C\c3ccc(F)cc3)C(=O)/C(=C/c3ccc(F)cc3)C2)C(C)(C)N([O])C1(C)C` yielded a viability at 24 h, 10 µM [1] of 56.8%, a viability at 10 µM (MCF7 [2]) of 42% and a viability at 10 µM (A2780 [3]) of 6.75%.
Work on `CC1(C)C=C(NC(=O)N2C/C(=C\c3ccc(F)cc3)C(=O)/C(=C/c3ccc(F)cc3)C2)C(C)(C)N1[O]` yielded a viability at 24 h, 10 µM [1] of 36.7%, a viability at 10 µM (MCF7 [2]) of 12.6% and a viability at 10 µM (A2780 [3]) of 5.9%.
With `CC1(C)C=C(CN2C/C(=C\c3ccccc3F)C(=O)/C(=C/c3ccccc3F)C2)C(C)(C)N1[O]` the viability at 24 h, 10 µM [1] was 86.3%, the viability at 10 µM (MCF7 [2]) was 53.5% and the viability at 10 µM (A2780 [3]) was 12.5%.
`CC1(C)C=C(CN2C/C(=C\c3ccc(C(F)(F)F)cc3)C(=O)/C(=C/c3ccc(C(F)(F)F)cc3)C2)C(C)(C)N1[O]` gave a viability at 24 h, 10 µM [1] of 17.1%, a viability at 10 µM (MCF7 [2]) of 14.2% and a viability at 10 µM (A2780 [3]) of 5.85%.
`CC1(C)CCC(C)(C#CCN2C/C(=C\c3ccc(F)cc3)C(=O)/C(=C/c3ccc(F)cc3)C2)N1[O]` (stereo not given) showed a viability at 24 h, 10 µM [1] of 50.7%, a viability at 10 µM (MCF7 [2]) of 38.3% and a viability at 10 µM (A2780 [3]) of 5.89%.
With `CC1(C)C=C(CN2C/C(=C\c3ccc(F)cc3)C(=O)/C(=C/c3ccc(F)cc3)C2)C(C)(C)N1` the viability at 24 h, 10 µM [1] was 78.8%, the viability at 10 µM (MCF7 [2]) was 28.3% and the viability at 10 µM (A2780 [3]) was 4.79%.
In the case of `O=C1/C(=C/c2ccccc2F)CNC/C1=C\c1ccccc1F`, the viability at 24 h, 10 µM [1] is reported as 32.9%, the viability at 10 µM (MCF7 [2]) is reported as 34.5% and the viability at 10 µM (A2780 [3]) is reported as 12.8%.
With `O=C1/C(=C/c2ccc(C(F)(F)F)cc2)CNC/C1=C\c1ccc(C(F)(F)F)cc1` the viability at 24 h, 10 µM [1] was 51.7%, the viability at 10 µM (MCF7 [2]) was 20.2% and the viability at 10 µM (A2780 [3]) was 13.1%.
`CC1(C)CCC(C)(/C=C/CN2C/C(=C\c3ccc(F)cc3)C(=O)/C(=C/c3ccc(F)cc3)C2)N1[O]` (stereo not given) showed a viability at 24 h, 10 µM [1] of 51.9%, a viability at 10 µM (MCF7 [2]) of 43.1% and a viability at 10 µM (A2780 [3]) of 5.81%.
With `O=C1/C(=C/c2ccc(F)cc2)CNC/C1=C\c1ccc(F)cc1` the viability at 24 h, 10 µM [1] was 61.4%, the viability at 10 µM (MCF7 [2]) was 17.1% and the viability at 10 µM (A2780 [3]) was 12.4%.
In the case of `CC1(C)C=C(CN2C/C(=C\c3ccc(F)cc3)C(=O)/C(=C/c3ccc(F)cc3)C2)CC(C)(C)N1[O]`, the viability at 24 h, 10 µM [1] is reported as 51.4%, the viability at 10 µM (MCF7 [2]) is reported as 20.1% and the viability at 10 µM (A2780 [3]) is reported as 6.86%.
